From PMC5154386 (Journal of medicinal chemistry, 2015)
In brackets after ≈: the same amount, converted by molar mass. Each block holds one molecule with its values, some of them ahead of it.

How the values were obtained:
Pythium insidiosum = conditions: in vitro; cited from earlier work
[1] = cited from earlier work
E. coli MC1061 (XIV) = test: Antibacterial MIC determination; assay type: cell-based; conditions: Escherichia coli
Method in brief: (§1)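 MICs in μg/mL against a panel of 11 Gram-positive strains (including MRSA strains and VRE) and six Gram-negative strains. The panel held strains both susceptible and resistant to the parent aminoglycoside, each coded by a roman numeral. Each determination was run at least in duplicate.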

[2] = tested on: tested Gram-positive bacteria; test: Antibacterial MIC, summary over the Gram-positive panel; assay type: cell-based; conditions: iv
Method in brief: as §1

[3] = tested on: K. pneumoniae ATCC 27736 (XV); test: Antibacterial MIC determination; assay type: cell-based; conditions: Klebsiella pneumoniae, ATCC27736
Method in brief: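 MIC in μg/mL against a panel of Gram-positive and Gram-negative strains that includes strains susceptible and resistant to the parent aminoglycoside; each determination done at least in duplicate.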

[4] = tested on: Gram-negative bacterial strains tested; test: Antibacterial MIC, summary over the Gram-negative panel; assay type: cell-based
[5] = tested on: murine red blood cells (mRBCs); test: Hemolytic assay; assay type: cell-based, mouse; conditions: for hemolysis: at higher concentrations
Method in brief: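 Hemolysis was measured on murine red blood cells exposed to the test compounds. Gramicidin, amphotericin B and the parent aminoglycoside were run as comparators.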

[6] = tested on: AAC(3), AAC(2′), and AAC(6′); test: TLC assessment of modification by AACs alone and together; assay type: biochemical; conditions: for modification by three AACs used simultaneously (TLC): AAC(3), AAC(2′) and AAC(6′) simultaneously
BEAS-2B cell line = test: Mammalian cell cytotoxicity assay; assay type: cell-based
A549 cell line = test: Mammalian cell cytotoxicity assay; assay type: cell-based
MRSA (III) = test: Antibacterial MIC determination; assay type: cell-based; conditions: Staphylococcus aureus
Method in brief: as §1

[7] = tested on: S. aureus NRS383 (USA 200) (VII); test: Antibacterial MIC determination; assay type: cell-based; conditions: Staphylococcus aureus, NRS383|USA200
Method in brief: as §1

[8] = tested on: various yeast strains (C. albicans); test: In vitro combination study with POS, summary over yeast strains; assay type: cell-based; conditions: for lowering of the MIC value by POS: in combination with POS; for FICI values, range: with POS, all tested fungal strains (except 3d against strain A)
Method in brief: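 Posaconazole was tested in combination with the test compound against yeast strains, both azole-resistant and azole-susceptible. FICI = (MIC of A in combination / MIC of A alone) + (MIC of B in combination / MIC of B alone). FICI ≤ 0.5 was scored synergy, 0.5 < FICI < 4 no interaction, and FICI ≥ 4 antagonism.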

[9] = tested on: various yeast strains and filamentous fungi; test: Antifungal MIC, summary over the fungal strains tested; assay type: cell-based, Candida and Aspergillus species; conditions: for MIC values, range: range over the fungal strains tested; for MIC of sulfone relative to MIC of corresponding thioether: collection of fungal strains, generally
[10] = tested on: C. albicans ATCC 64124 (strain B); test: Time-kill assay; assay type: cell-based; conditions: for time-kill activity at subinhibitory concentration: 1/2 MIC, 24 h period; for time to complete fungal cell death: at MIC
[11] = tested on: S. aureus NRS385 (USA 300) (VIII); test: Antibacterial MIC determination; assay type: cell-based; conditions: Staphylococcus aureus, NRS385|USA300
Method in brief: as §1

[12] = tested on: Aspergillus nidulans ATCC 38163 (H); test: Antifungal MIC determination; assay type: cell-based; conditions: Aspergillus nidulans (strain H)
[13] = tested on: C. albicans ATCC 10231 (strain A); test: Spontaneous frequency of resistance; assay type: cell-based
S. aureus ATCC 29213 (V) = test: Antibacterial MIC determination; assay type: cell-based; conditions: Staphylococcus aureus, ATCC29213
Method in brief: as §1

[14] = at 50× MIC, MIC as in combination with POS

SMILES: NC[C@@H]1O[C@H](O[C@H]2[C@@H](O)[C@H](O[C@@H]3[C@@H](O)[C@H](N)C[C@H](N)[C@H]3O[C@H]3O[C@H](CO)[C@@H](O)[C@H](O)[C@H]3N)O[C@@H]2CO)[C@H](N)[C@@H](O)[C@@H]1O [PAR, paromomycin]
concentration displaying antifungal activity (antifungal MIC) (Pythium insidiosum): 64 µg/mL
safe serum concentration [1]: 30 to 40 µg/mL

SMILES: NC[C@H]1O[C@H](O[C@H]2[C@H](O)[C@@H](O[C@H]3O[C@H](CO)[C@@H](O)[C@H](N)[C@H]3O)[C@H](N)C[C@@H]2N)[C@H](O)[C@@H](O)[C@@H]1O [KANA, kanamycin A]
MIC (E. coli MC1061 (XIV)): 8 to 16 µg/mL (≈ 16.5 to 33 µM)
MIC [2]: > 128 µg/mL
MIC [3]: 16 to 32 µg/mL (≈ 33 to 66 µM)

SMILES: NC[C@H]1O[C@H](O[C@H]2[C@H](O)[C@@H](O[C@H]3O[C@H](CO)[C@@H](O)[C@H](N)[C@H]3O)[C@H](N)C[C@@H]2N)[C@H](N)[C@@H](O)[C@@H]1O [KANB, kanamycin B, reference compound]
MIC [4]: ≤ 16 µg/mL
hemolysis [5]: little to no hemolysis
modification by three AACs used simultaneously (TLC) [6]: converted to a diacetylated adduct
modification by a single AAC (TLC) ([6]; individually subjected to AAC(3), AAC(2′), or AAC(6′) overnight): completely converted to its corresponding monoacetylated product
toxicity (BEAS-2B cell line): little to no toxicity
toxicity (A549 cell line): little to no toxicity

SMILES: CCCCCCCCSC[C@@H]1O[C@@H](O[C@@H]2[C@@H](O)[C@H](O[C@@H]3O[C@@H](CN)[C@H](O)[C@@H](O)[C@@H]3N)[C@@H](N)C[C@H]2N)[C@@H](O)[C@H](N)[C@H]1O [Compound 3a]
hemolysis [5]: little to no hemolysis
toxicity (BEAS-2B cell line): little to no toxicity
toxicity (A549 cell line): little to no toxicity

SMILES: [H]/N=C(/N)N[C@H]1[C@H](O)[C@@H](O)[C@H](O[C@@H]2O[C@@H](C)[C@](O)(C=O)[C@H]2O[C@@H]2O[C@@H](CO)[C@H](O)[C@@H](O)[C@@H]2NC)[C@@H](N/C(N)=N\[H])[C@@H]1O [STR, streptomycin]
concentration displaying antifungal activity (antifungal MIC) (Pythium insidiosum): 64 µg/mL
safe serum concentration [1]: 30 to 40 µg/mL

SMILES: CCCCCCCCCCCCCCSC[C@@H]1O[C@@H](O[C@@H]2[C@@H](O)[C@H](O[C@@H]3O[C@@H](CN)[C@H](O)[C@@H](O)[C@@H]3N)[C@@H](N)C[C@H]2N)[C@@H](O)[C@H](N)[C@H]1O [Compound 3d]
MIC (MRSA (III)): 32 to 64 µg/mL (≈ 46 to 92 µM)
MIC [7]: 8 to 16 µg/mL (≈ 11.5 to 23 µM)
modification by three AACs used simultaneously (TLC) [6]: only the 3-monoacetylated product was obtained
lowering of the MIC value by POS [8]: 2–8 fold
FICI values, range [8]: 0.07 to 0.31
MIC values, range [9]: ≤1.95 to 15.6 µg/mL
time-kill activity at subinhibitory concentration [10]: fungistatic activity
time to complete fungal cell death [10]: 12 h
MIC [11]: 16 to 32 µg/mL (≈ 23 to 46 µM)

SMILES: NC[C@@H]1O[C@H](O[C@H]2[C@@H](O)[C@H](O[C@@H]3[C@@H](O)[C@H](N)C[C@H](N)[C@H]3O[C@H]3O[C@H](CN)[C@@H](O)[C@H](O)[C@H]3N)O[C@@H]2CO)[C@H](N)[C@@H](O)[C@@H]1O [NEO, neomycin B]
concentration displaying antifungal activity (antifungal MIC) (Pythium insidiosum): 64 µg/mL

SMILES: CCCCCCCCCCCCSC[C@@H]1O[C@@H](O[C@@H]2[C@@H](O)[C@H](O[C@@H]3O[C@@H](CN)[C@H](O)[C@@H](O)[C@@H]3N)[C@@H](N)C[C@H]2N)[C@@H](O)[C@H](N)[C@H]1O [Compound 3c]
mRBCs lysed ([5]; 50× MIC, MIC as in combination with POS): 60%
less hemolytic than AmB [5, 14]: ~ 30%
less hemolytic than gramicidin [5, 14]: ~ 20%
lowering of the MIC value by POS [8]: 4–16 fold
FICI values, range [8]: 0.07 to 0.31
times better than KANB [12]: 64 times
MIC values, range [9]: ≤1.95 to 31.2 µg/mL
mutants ([13]; 3c (8 μg/mL) and POS (0.25 μg/mL), 96 h incubation): 24 colonies
spontaneous frequency rate of resistance ([13]; combination of 3c and POS): 2.4 × 10^−7
time-kill activity at subinhibitory concentration [10]: fungistatic activity
time to complete fungal cell death [10]: 24 h

reduction of the MIC values of POS ([8]; in the presence of 3c): 16–64 fold
reduction of the MIC values of POS ([8]; in the presence of 3d): 16–32 fold
SMILES: CC[C@@H]([C@H](C)O)n1ncn(-c2ccc(N3CCN(c4ccc(OC[C@@H]5CO[C@@](Cn6cncn6)(c6ccc(F)cc6F)C5)cc4)CC3)cc2)c1=O [POS, posaconazole, reference compound]

SMILES: CCCCCCCCCCCCS(=O)(=O)C[C@@H]1O[C@@H](O[C@@H]2[C@@H](O)[C@H](O[C@@H]3O[C@@H](CN)[C@H](O)[C@@H](O)[C@@H]3N)[C@@H](N)C[C@H]2N)[C@@H](O)[C@H](N)[C@H]1O [Compound 4c]
MIC of sulfone relative to MIC of corresponding thioether [9]: ≤ 2 fold dilution

SMILES: CNC(C)C1CCC(N)C(OC2C(N)CC(N)C(OC3OCC(C)(O)C(NC)C3O)C2O)O1 (stereo not shown) [GEN, gentamicin]
concentration displaying antifungal activity (antifungal MIC) (Pythium insidiosum): 64 µg/mL
safe serum concentration [1]: 30 to 40 µg/mL

SMILES: CCCCCCCCCCCCCCS(=O)(=O)C[C@@H]1O[C@@H](O[C@@H]2[C@@H](O)[C@H](O[C@@H]3O[C@@H](CN)[C@H](O)[C@@H](O)[C@@H]3N)[C@@H](N)C[C@H]2N)[C@@H](O)[C@H](N)[C@H]1O [Compound 4d]
MIC of sulfone relative to MIC of corresponding thioether [9]: ≤ 2 fold dilution

MIC [11]: 32 to 64 µg/mL (≈ 50 to 100 µM)
MIC (S. aureus ATCC 29213 (V)): 16 to 32 µg/mL (≈ 25 to 50 µM)
SMILES: CCCCCCCCCCSC[C@@H]1O[C@@H](O[C@@H]2[C@@H](O)[C@H](O[C@@H]3O[C@@H](CN)[C@H](O)[C@@H](O)[C@@H]3N)[C@@H](N)C[C@H]2N)[C@@H](O)[C@H](N)[C@H]1O [Compound 3b]
hemolysis [5]: little to no hemolysis
toxicity (BEAS-2B cell line): little to no toxicity
toxicity (A549 cell line): little to no toxicity

SMILES: CCCCCCCCCCCCCCCCSC[C@@H]1O[C@@H](O[C@@H]2[C@@H](O)[C@H](O[C@@H]3O[C@@H](CN)[C@H](O)[C@@H](O)[C@@H]3N)[C@@H](N)C[C@H]2N)[C@@H](O)[C@H](N)[C@H]1O [Compound 3e]
times better than FLC [12]: 32 times
times better than KANB [12]: 64 times
MIC values, range [9]: 1.95 to 3.9 µg/mL
times more effective than KANB ([9]; several of the tested yeast strains): 32 times
